MIC and ΔTm data for 1 compound are collected here from ChEMBL document CHEMBL5154669, “G-Quadruplex DNA as a Target in Pathogenic Bacteria: Efficacy of an Extended Naphthalene Diimide Ligand and Its Mode of Action” (J Med Chem, 2022).

Broadly, the MIC is the lowest concentration found to suppress growth. By ΔTm is commonly meant the change in melting temperature against a reference sample.

The subject of one assay is Enterobacter cloacae. Briefly: Antimicrobial activity against Enterobacter cloacae LMG 02783 assessed as inhibition of bacterial growth in presence of D11 incubated for 20 hrs. Particulars: LMG 02783, 20 h.
A further assay concerns DNA. The assay can be described thus: Stabilization of Staphylococcus aureus in G Quadruplex DNA GGGGCTAATTGGGGCTGGTGG assessed as change in melting temperature at 10 uM incubated for 16 hrs by […]. The format is nucleic-acid assay. Summed up:
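Readout was CD melting, not FRET: 2.5 μM oligonucleotide in 10 mM lithium cacodylate pH 7.4 with KCl set per sequence (initial Tm 60-70 °C). Annealed 95 °C 5 min, cooled to room temperature over 4 h, then ligand 10 μM (4 equiv) equilibrated 16 h at 20 °C. Ellipticity at 260 nm tracked every 0.1 °C, 20-95 °C at 5 °C/min; Tm by van't Hoff two-state fit.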

Take `CN(C)CCCn1c(=O)c2ccc3c(=O)n(CCCN(C)C)c(=O)c4c5[nH]c6ccccc6[nH]c5c(c1=O)c2c34.O=C(O)C(F)(F)F.O=C(O)C(F)(F)F`: the MIC with Enterobacter cloacae was 8 µM. The ΔTm in the assay on DNA is 27.3 °C.
